Compound activity as filed in PubChem.
KCC2 mod – modulators of human KCC2 chloride dependent transport | Q9H2X9 | KCC2 cells, thallium flux FluoZin-2 fluorescence | B-score of Tl+ flux slope (higher = more flux/activation; lower = inhibition) at 10 µM | 190,000 compounds, 2.2% hits | AID 1456;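 active = thallium flux slope and its plate-corrected score both differing from the plate sample mean at a set confidence after two filtering rounds, in either direction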;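 note: slope of fluorescence scaled to starting intensity during 10 to 20 s after thallium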
Target sequence (Q9H2X9 whole entry, looked up): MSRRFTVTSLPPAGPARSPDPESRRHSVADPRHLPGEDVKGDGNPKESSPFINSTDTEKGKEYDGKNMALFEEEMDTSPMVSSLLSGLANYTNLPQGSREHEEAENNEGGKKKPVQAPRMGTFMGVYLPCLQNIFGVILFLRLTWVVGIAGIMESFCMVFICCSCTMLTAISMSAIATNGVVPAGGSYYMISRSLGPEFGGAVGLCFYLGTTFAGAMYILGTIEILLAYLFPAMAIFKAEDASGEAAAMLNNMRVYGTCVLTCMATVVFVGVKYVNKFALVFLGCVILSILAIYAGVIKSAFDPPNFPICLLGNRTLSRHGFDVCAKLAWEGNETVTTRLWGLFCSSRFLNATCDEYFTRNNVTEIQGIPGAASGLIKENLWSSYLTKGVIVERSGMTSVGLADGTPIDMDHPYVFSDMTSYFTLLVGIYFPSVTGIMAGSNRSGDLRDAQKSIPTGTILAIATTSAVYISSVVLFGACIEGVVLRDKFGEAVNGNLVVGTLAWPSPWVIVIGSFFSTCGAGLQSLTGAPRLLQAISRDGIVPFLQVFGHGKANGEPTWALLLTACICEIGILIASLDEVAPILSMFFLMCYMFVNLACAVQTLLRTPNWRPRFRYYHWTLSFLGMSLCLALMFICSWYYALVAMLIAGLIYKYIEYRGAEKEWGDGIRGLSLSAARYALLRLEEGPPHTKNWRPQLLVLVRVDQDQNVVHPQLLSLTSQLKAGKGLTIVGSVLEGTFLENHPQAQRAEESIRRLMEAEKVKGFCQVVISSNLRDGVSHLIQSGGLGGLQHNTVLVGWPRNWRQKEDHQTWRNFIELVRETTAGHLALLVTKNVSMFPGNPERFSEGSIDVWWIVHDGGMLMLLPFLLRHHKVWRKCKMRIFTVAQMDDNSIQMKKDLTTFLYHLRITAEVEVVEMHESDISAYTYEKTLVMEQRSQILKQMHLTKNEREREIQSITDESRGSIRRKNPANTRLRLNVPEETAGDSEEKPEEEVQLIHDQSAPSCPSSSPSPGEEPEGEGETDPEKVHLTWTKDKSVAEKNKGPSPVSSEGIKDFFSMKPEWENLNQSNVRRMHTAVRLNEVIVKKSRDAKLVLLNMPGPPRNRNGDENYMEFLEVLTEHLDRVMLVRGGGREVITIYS
Yeast lifespan up – extends the lifespan of yeast; 130,000 compounds, 0.68% hits; S. cerevisiae growth with nicotinamide, OD615; deaD strain in restrictive glucose medium; AID 775; inhibition of the nicotinamide effect, % at 10 µM;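 active = inhibition above a set limit, placed 3 SD over the median of all compounds, cut at about 26% in these data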;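 note: 0% = nicotinamide-treated wells and 100% = cells grown without nicotinamide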
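assay system = DeaD-strain S. cerevisiae | buffer or medium = restrictive glucose medium | reagent = 1.5 mM nicotinamide | compound = 10 µM single point, 0.25% DMSO | incubation = 48 h compound exposure at 30 °C, humidified | signal = OD615 measurement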
RAM network inh – yeast RAM network inhibition; S. cerevisiae dse1pr::URA3 reporter, 5-FOA growth OD615, 2 d; analog-sensitive cbk1-as2 kinase mutant strain; inhibition, % at 50 µM; 190,000 compounds, 1.8% hits; AID 868;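 active = inhibition above a set limit, 3 SD over mean compound inhibition, cut at about 8.4% in these data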;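 note: 0% = DMSO-only wells with no growth and 100% = 10 µM 1-NA-PP1 full growth; inhibition rescues growth on 5-FOA so higher OD means more RAM inhibition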
Yeast growth inh – yeast BB579 growth reduction in restrictive medium; 140,000 compounds, 0.51% hits; inhibition, % at 10 µM; S. cerevisiae BB579 growth, OD615, 48 h;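 active = inhibition above a set limit, 3 SD over the mean compound inhibition, cut at about 44% in these data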
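Test system: DeaD yeast strain BB579 / Buffer or medium: restrictive glucose-based CSMM-D medium / Doses: single 10 µM dose / Schedule: 4 h cell preincubation, 48 h compound exposure, 30 °C humidified / Technique: culture absorbance at 615 nm / Controls: amphotericin B positive control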
WT yeast gro inh – growth inhibition of WT yeast, mitochondrial fusion screen; 190,000 compounds, 2.1% hits; AID 1362; mitochondrial fusion phenotypic screen, WT strain; inhibition, % at 10 µM; in the data active = inhibition above about 58%; tested in S. cerevisiae
An asterisk follows results filed as active; · = no result shown. Hits are enriched below; roughly 5.5% of the tested compounds scored in any of these assays.

SMILES	KCC2 mod	Yeast lifespan up	RAM network inh	Yeast growth inh	WT yeast gro inh
O=C(O)CC(Cc1ccc(Cl)cc1)C(=O)NCc1ccccc1 (configuration not stated)	-1.02	8.8	0.7	-12.0	3.2
CS(=O)(=O)c1nc(-c2ccccc2)cc(C(F)(F)F)n1	-2.15	75.3*	-1.6	-36.4	33.6
CC1=NN(C(C#N)c2ccccc2C)C(C)(C)C1 (configuration not stated)	0.0214	·	0.6	·	-5.7
COc1ccc(CCNc2oc(Cc3cccc4ccccc34)nc2C#N)cc1OC	-2.92	-1.3	5.5	-15.6	34.2
CCN1/C(=C\C(=S)Nc2ccccc2)Sc2ccccc21	-0.438	·	3.8	·	69.2*
O=C(Nc1cc(C(F)(F)F)ccc1N1CCCCC1)c1ccc(Br)o1	0.0314	-16.8	10.7*	1.3	-1.9
CCOc1ccc2nc(N3C(=O)/C(=C/c4ccccc4)NC3=S)sc2c1	61.6*	22.1	1.8	-10.0	-6.0
N#Cc1ccc(NC(=O)COC(=O)CCNS(=O)(=O)c2ccccc2)cc1	-0.783	7.2	-0.3	-30.2	-19.8
Cc1nn(C(C)C(=O)N2CCN(c3ccccn3)CC2)c(=O)c2cc3occc3n12 (configuration not stated)	-4.18	-6.4	2.0	-11.8	2.2
CCN(CC)S(=O)(=O)c1cc(NC(=O)CCNC(=O)c2ccccc2Cl)ccc1C	-0.135	2.8	1.6	-13.8	-8.5
CCOc1ccc(C(=O)Nc2ccc3c(c2)OCCO3)cc1OC	-0.603	-9.9	8.5*	-61.2	-4.1
COc1cc(C(=O)NNC(=O)c2ccc(NC(C)=O)cc2)cc(OC)c1OC	-1.08	·	0.9	·	1.3
Cc1cc(Oc2ccc(C)c(Cl)c2)nc(SCC(=O)c2ccccc2)n1	0.452	5.1	9.1*	-31.6	29.7
CCCCc1c(C)nn(-c2nnc3c4ccccc4n(CC)c3n2)c1C	-0.803	-11.5	0.3	-73.5	68.0*
COc1ccc(N=C2S/C(=C\c3ccc(C)o3)C(=O)N2CC(C)C)cc1	-0.735	53.6	10.6*	-12.3	9.3
COc1ccc(-n2ncc3c(NCc4ccco4)ncnc32)cc1	·	-23.2	-0.9	-31.2	68.5*
CC(C)c1ccc2[nH]c(O)c(N=NC(=S)NCCc3ccccc3)c2c1	0.0213	1.1	8.4	-28.7	-5.9
O=[N+]([O-])c1ccc2[nH]c(O)c(N=NC(=S)NCC3CCCO3)c2c1 (configuration not stated)	3.2	2.3	4.7	-11.9	-6.2
CCOc1ccccc1N1CCN(C(=S)NCc2ccc(Cl)cc2)CC1	0.957	·	6.3	·	77.6*
COc1ccccc1NC(=O)COc1ccccc1C(=O)c1cnn(-c2ccccc2)c1	0.584	-6.8	1.4	-34.3	29.6
Cc1ccc(OCCSCc2nc3ccccc3[nH]2)cc1	·	-12.1	0.7	-42.4	45.8
Cc1cc(Cl)n2c(nc3cc(F)c(F)cc32)c1C#N	-1.95	·	-0.5	·	80.7*
CCOP(=O)(OCC)c1nc(-c2cccc([N+](=O)[O-])c2)oc1N1CCCCC1	-1.12	·	0.4	·	-21.0
N#Cc1c2c(c(NCc3ccco3)n3c1nc1ccccc13)CCC2	·	-11.8	5.0	-25.6	-5.0
C/C(=N\NC(=O)C1CC1)c1cccs1	0.243	27.2*	3.4	-51.5	-1.9
SMILES	KCC2 mod	Yeast lifespan up	RAM network inh	Yeast growth inh	WT yeast gro inh
Oc1ccc(N=Nc2c(O)ccc3ccccc23)cc1	·	-5.8	5.4	-31.6	98.3*
O=C(N/C=N/OCc1ccc(Cl)cc1Cl)NOCc1ncc(C(F)(F)F)cc1Cl	1.76	-2.7	8.0	-29.7	68.8*
Cc1nn(-c2ccccc2)c(Cl)c1/C=C(\CC(=O)O)c1nc2ccccc2s1	-2.99*	27.7	3.8	-33.5	-4.5
Clc1nc2nc3n(c2nc1Cl)CCC3	0.13	·	·	·	·
CCOc1cccc(Oc2ncccc2C(=O)/C(C#N)=C/N(C)C)c1	·	-27.4	0.1	-39.7	95.1*
Cc1cc(C)c2[nH]c(=S)cc(C)c2c1	31.4*	-12.3	0.1	-24.9	2.7
COc1ccc(Br)cc1CN(C)CC(=O)Nc1c(Cl)cccc1Cl	-1.01	2.9	1.9	-60.9	28.9
CSc1nc(N2CCOCC2)c2c3c(sc2n1)CCCC3	-0.0328	-8.5	1.6	4.3	25.9
O=C(COc1ccccc1-c1ccccc1)NCc1cccc(Cl)c1	0.0179	-3.0	2.0	-8.9	77.7*
COc1ccc(-c2nc(C#N)c(N3CCN(c4ccccc4)CC3)o2)cc1	-2.05	-10.5	2.2	-26.0	8.6
